# Calls of active or inactive are those of the source. The calls are words filed in the database; no cut-off is given here.
# Legend:
# [1] = target: T1, Bile acid receptor (Homo sapiens) (UniProt Q96RI1); experiment: Antagonist activity at human Gal4-fused FXR assessed as inhibition of chenodeoxycholic acid-induced luciferase activity at 0.03 to 10 uM by reporter gene assay; type: functional
# T1 sequence (whole entry): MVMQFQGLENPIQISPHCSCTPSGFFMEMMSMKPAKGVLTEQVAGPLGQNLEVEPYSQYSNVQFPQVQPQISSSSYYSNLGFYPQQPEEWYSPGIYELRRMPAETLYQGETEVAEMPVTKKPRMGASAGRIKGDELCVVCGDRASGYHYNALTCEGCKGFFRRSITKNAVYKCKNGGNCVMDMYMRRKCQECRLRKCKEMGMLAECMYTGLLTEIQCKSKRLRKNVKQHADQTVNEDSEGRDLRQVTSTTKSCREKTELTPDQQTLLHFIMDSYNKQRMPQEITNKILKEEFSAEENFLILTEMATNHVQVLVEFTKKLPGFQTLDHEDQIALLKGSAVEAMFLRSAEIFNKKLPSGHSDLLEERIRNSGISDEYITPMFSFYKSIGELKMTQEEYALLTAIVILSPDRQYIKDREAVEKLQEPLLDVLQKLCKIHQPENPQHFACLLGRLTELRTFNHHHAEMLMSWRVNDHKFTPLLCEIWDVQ
# [2] = target: T2, Oxysterols receptor LXR-beta (Homo sapiens, UniProt P55055); experiment: Transactivational agonist activity at human LXRbeta transfected in HEK293 cells expressing CMX-Gal4N assessed as luciferase activity at 30 uM after 16 hrs by reporter gene assay; type: cell-based; settings: hek293, 16 h
# T2 sequence (P55055 whole entry): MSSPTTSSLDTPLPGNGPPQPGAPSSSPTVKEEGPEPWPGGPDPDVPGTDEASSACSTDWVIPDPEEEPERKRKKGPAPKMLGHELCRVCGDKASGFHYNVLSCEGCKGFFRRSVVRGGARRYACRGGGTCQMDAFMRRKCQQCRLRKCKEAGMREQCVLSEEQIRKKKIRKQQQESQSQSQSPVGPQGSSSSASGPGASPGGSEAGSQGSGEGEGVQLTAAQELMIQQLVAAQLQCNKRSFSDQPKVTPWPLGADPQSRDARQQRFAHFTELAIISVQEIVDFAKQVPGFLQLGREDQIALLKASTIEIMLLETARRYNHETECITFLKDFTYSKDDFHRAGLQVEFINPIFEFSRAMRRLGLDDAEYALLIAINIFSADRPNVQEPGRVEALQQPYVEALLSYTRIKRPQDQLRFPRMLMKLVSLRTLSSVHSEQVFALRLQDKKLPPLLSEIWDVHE
# [3] = target: T3, Oxysterols receptor LXR-alpha (Homo sapiens, UniProt Q13133); experiment: Transactivational agonist activity at human LXRalpha transfected in HEK293 cells expressing CMX-Gal4N assessed as luciferase activity at 30 uM after 16 hrs by reporter gene assay; type: cell-based; settings: hek293, 16 h
# T3 sequence (Q13133 whole entry): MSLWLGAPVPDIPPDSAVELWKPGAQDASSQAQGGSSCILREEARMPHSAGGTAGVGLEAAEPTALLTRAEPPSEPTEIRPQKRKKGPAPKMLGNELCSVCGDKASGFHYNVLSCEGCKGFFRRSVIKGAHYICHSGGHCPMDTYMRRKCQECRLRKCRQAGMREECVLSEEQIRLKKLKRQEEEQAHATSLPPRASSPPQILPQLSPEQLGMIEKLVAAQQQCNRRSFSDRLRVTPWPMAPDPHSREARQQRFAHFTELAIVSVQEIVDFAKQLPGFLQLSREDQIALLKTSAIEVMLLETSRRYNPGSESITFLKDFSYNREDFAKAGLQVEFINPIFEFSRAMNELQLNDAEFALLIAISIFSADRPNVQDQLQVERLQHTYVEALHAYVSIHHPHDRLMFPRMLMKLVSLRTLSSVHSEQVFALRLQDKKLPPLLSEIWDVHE
# [4] = target: T3, Oxysterols receptor LXR-alpha; experiment: Transactivational agonist activity at human LXRalpha transfected in HEK293 cells coexpressing CMX-Gal4N-DRIP205 assessed as DRIP205 recruitment at 10 uM after 16 hrs by mammalian two-hybrid assay; type: cell-based; settings: hek293, 16 h
# In short: (§1)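 Mammalian two-hybrid in HEK293 cells by calcium phosphate cotransfection: CMX-VP16N-hLXRα, Gal4N-fused SRC1, DRIP205, NCoR or SMRT (15 ng), tk-MH100×4-luc (50 ng) and CMX-β-gal (10 ng). Compound or DMSO added 8 h after transfection for 16 h. Luciferase was normalized to β-galactosidase, in triplicate.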
# [5] = tested on: Peritoneal macrophage cell; experiment: Inhibition of LPS-induced IL-6 mRNA expression in LXRalpha-deficient C57BL/6J mouse peritoneal macrophages at 10 uM incubated for 6 hrs prior to LPS-challenge measured after 18 hrs by RT-PCR analysis; type: functional, cell-based
# In short: (§2)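 Thioglycollate-elicited peritoneal macrophages (wild-type C57BL/6J or LXRα-null, 8–10 weeks) were plated at 4 × 10⁶/well and pretreated with compound 6 h before LPS 100 ng/mL. Cells were harvested after 18 h. il-6 and il-1β mRNA were measured by real-time quantitative PCR, normalized to GAPDH.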
# [6] = tested on: Peritoneal macrophage cell; experiment: Inhibition of LPS-induced IL-6 production in LXRalpha,LXRbeta-deficient C57BL/6J mouse peritoneal macrophages at 10 uM incubated for 6 hrs prior to LPS-challenge measured after 18 hrs by ELISA; type: functional, cell-based
# In short: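 Thioglycollate-elicited peritoneal macrophages came from 8–10-week LXRα/β-null mice on C57BL/6J background, harvested 4 days post-injection. They were adhered, rested 24 h and plated at 2 × 10⁵/well, then pretreated with compound 6 h before LPS 10 ng/mL. Supernatant mIL-6 was measured by ELISA after 18 h; means ± SE of ≥3 independent measurements, ANOVA.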
# [7] = target: T3, Oxysterols receptor LXR-alpha; experiment: Transactivational antagonist activity at human LXRalpha transfected in HEK293 cells expressing CMX-Gal4N assessed as inhibition of T1317-induced luciferase activity after 16 hrs by reporter gene assay; type: functional, cell-based
# [8] = target: T3, Oxysterols receptor LXR-alpha; experiment: Transactivational agonist activity at human LXRalpha transfected in HEK293 cells coexpressing CMX-Gal4N-SRC1 assessed as SRC1 recruitment at 10 uM after 16 hrs by mammalian two-hybrid assay; type: cell-based; settings: hek293, 16 h; in short: as §1
# [9] = target: T2, Oxysterols receptor LXR-beta; experiment: Transactivational antagonist activity at human LXRbeta transfected in HEK293 cells expressing CMX-Gal4N assessed as inhibition of T1317-induced luciferase activity after 16 hrs by reporter gene assay; type: functional, cell-based
# [10] = tested on: Peritoneal macrophage cell; experiment: Inhibition of LPS-induced IL-1beta mRNA expression in LXRalpha-deficient C57BL/6J mouse peritoneal macrophages at 10 uM incubated for 6 hrs prior to LPS-challenge measured after 18 hrs by RT-PCR analysis; type: functional, cell-based; in short: as §2
# [11] = target: T4, Oxysterols receptor LXR-alpha (Homo sapiens) (UniProt Q13133); experiment: Transactivational antagonist activity at human LXRalpha transfected in HEK293 cells coexpressing CMX-Gal4N-SMRT assessed as SMRT recruitment after 16 hrs by reporter gene assay; type: functional, cell-based; in short: as §1
# T4 sequence (whole entry): T3 sequence (Q13133 whole entry)
# [12] = Transrepressional activity at LXR in C57BL/6J mouse peritoneal macrophages assessed as inhibition of LPS-induced IL-1beta mRNA expression at 10 uM incubated for 6 hr prior to LPS-challenge measured after 18 hrs by RT-PCR analysis; in short: as §2
compound,measurement,setting,value
C=C1c2ccccc2C(=O)N(C)c2ccc(CC)cc21,inhibition,[1],inactive
same,Activity,[2],Not Active
same,Activity,[3],Not Active
same,Activity,[4],Non-toxic
same,inhibition,[5],inactive
same,inhibition,[6],inactive
same,IC50,[7],> 30 µM
same,Activity,[8],Non-toxic
same,IC50,[9],> 30 µM
same,inhibition,[10],inactive
same,Activity,[11],Dose-dependent effect
same,inhibition,[12],Active
